Measurements as given in ChEMBL document CHEMBL4680121, “Development of (4-methoxyphenyl)-1H-tetrazol-5-amine regioisomers as a new class of selective antitubercular agents” (Eur J Med Chem, 2020).
pIC50: −log10 of the molar value. In brackets after ≈: the same amount, converted by molar mass.

Columns and labels:
[1] = tested on: Staphylococcus epidermidis; assay: Antibacterial activity against Staphylococcus epidermidis ATCC 1457 assessed as bacterial growth inhibition measured after 18 hrs by two-fold serial microdilution method; assay type: functional
Method in brief: (§1)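 Two-fold serial broth microdilution in MH II medium following modified CLSI procedures. Compounds were dissolved in DMSO and diluted in medium to at most 1% solvent, tested from 0.03125 to 512 μg/ml. Final inoculum 10^6 CFU/ml. MIC was taken as the lowest concentration with no visible growth after 18 h at 35 °C.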

[2] = tested on: Pseudomonas aeruginosa; assay: Antibacterial activity against Pseudomonas aeruginosa PAO1 assessed as bacterial growth inhibition measured after 18 hrs by two-fold serial microdilution method; assay type: functional; method in brief: as §1
[3] = tested on: V79; assay: Cytotoxicity against Chinese Hamster V79 cells assessed as reduction in cell viability at 100 uM measured after 72 hrs by MTT assay; assay type: cell-based, Cricetulus griseus; details: v79, 72 h
Method in brief: (§2)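 MTT viability assay on cells grown in DMEM with 10% heat-inactivated FBS, penicillin/streptomycin and 20 mM HEPES at 37 °C/5% CO2. Cells were seeded at 1×10^4 per well and allowed to adhere for 24 h, then the medium was refreshed. Compounds were added at 20–140 μM for 72 h at 37 °C, followed by MTT (0.5 mg/mL in serum-free medium) for 4 h. Untreated cells served as control. IC50 is the concentration giving 50% growth inhibition versus control.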

[4] = tested on: Mycobacterium avium; assay: Antimycobacterial activity against Mycobacterium avium assessed as inhibition of microbial growth incubated for 1 week by MABA method; assay type: functional; details: 168 h, time 1 weeks
Method in brief: (§3)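 Microplate Alamar Blue assay in Middlebrook 7H9 broth with 10% OADC. Inoculum from fresh LJ culture was adjusted to McFarland 1 and diluted 1:20. DMSO stocks were two-fold serially diluted to final 0.125–512 µg/ml, with growth and sterile controls. Plates ran 1 week at 37 °C, then Alamar blue was added for 24 h. MIC is the lowest concentration preventing the blue-to-pink change.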

[5] = tested on: Proteus vulgaris; assay: Antibacterial activity against Proteus vulgaris NCTC 4635 assessed as bacterial growth inhibition measured after 18 hrs by two-fold serial microdilution method; assay type: functional; method in brief: as §1
[6] = tested on: Staphylococcus epidermidis; assay: Antibacterial activity against Staphylococcus epidermidis ATCC 12228 assessed as bacterial growth inhibition measured after 18 hrs by two-fold serial microdilution method; assay type: functional; method in brief: as §1
[7] = tested on: Staphylococcus epidermidis; assay: Antibacterial activity against Staphylococcus epidermidis ATCC 35984/RP62A assessed as bacterial growth inhibition measured after 18 hrs by two-fold serial microdilution method; assay type: functional; method in brief: as §1
[8] = tested on: Mycobacterium tuberculosis; assay: Antitubercular activity against Mycobacterium tuberculosis H37Rv ATCC 25618 assessed as inhibition of microbial growth incubated for 1 week by MABA method; assay type: functional; details: H37Rv ATCC 25618, 168 h, time 1 weeks; method in brief: as §3
[9] = tested on: Mycobacterium kansasii; assay: Antibacterial activity against Mycobacterium kansasii assessed as inhibition of microbial growth incubated for 1 week by MABA method; assay type: functional; details: 168 h, time 1 weeks
Method in brief: (§4)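 Microplate Alamar Blue assay using two-fold serial microdilution in Middlebrook 7H9 broth with 10% OADC, compounds 0.125–512 µg/ml from DMSO stocks. Inoculum came from fresh LJ culture, was adjusted to McFarland 1 and diluted 1:20. Plates were incubated 1 week at 37 °C, Alamar blue was added and plates were re-incubated 24 h. MIC was the lowest concentration preventing the blue-to-pink change. Each plate carried growth and sterile controls.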

[10] = tested on: Staphylococcus aureus; assay: Antibacterial activity against Staphylococcus aureus NCTC 4163 assessed as bacterial growth inhibition measured after 18 hrs by two-fold serial microdilution method; assay type: functional; method in brief: as §1
[11] = tested on: Mycolicibacterium fortuitum; assay: Antibacterial activity against Mycobacterium fortuitum assessed as inhibition of microbial growth incubated for 1 week by MABA method; assay type: functional; details: 168 h, time 1 weeks; method in brief: as §4
[12] = tested on: Mycobacterium scrofulaceum; assay: Antibacterial activity against Mycobacterium scrofulaceum assessed as inhibition of microbial growth incubated for 1 week by MABA method; assay type: functional; details: 168 h, time 1 weeks; method in brief: as §4
[13] = tested on: HaCaT; assay: Cytotoxicity against human HaCaT cells assessed as reduction in cell viability at 100 uM measured after 72 hrs by MTT assay; assay type: cell-based; method in brief: as §2
[14] = tested on: V79; assay: Cytotoxicity against Chinese Hamster V79 cells assessed as reduction in cell viability measured after 72 hrs by MTT assay; assay type: cell-based; details: Cricetulus griseus, V79, 72 h; method in brief: as §2
[15] = tested on: Escherichia coli; assay: Antibacterial activity against Escherichia coli ATCC 25922 assessed as bacterial growth inhibition measured after 18 hrs by two-fold serial microdilution method; assay type: functional; method in brief: as §1
[16] = tested on: Mycobacterium xenopi; assay: Antibacterial activity against Mycobacterium xenopi assessed as inhibition of microbial growth incubated for 1 week by MABA method; assay type: functional; details: 168 h, time 1 weeks; method in brief: as §4
[17] = tested on: Mycobacterium intracellulare; assay: Antimycobacterial activity against Mycobacterium intracellulare assessed as inhibition of microbial growth incubated for 1 week by MABA method; assay type: functional; details: 168 h, time 1 weeks; method in brief: as §4
[18] = tested on: Klebsiella pneumoniae; assay: Antibacterial activity against Klebsiella pneumoniae ATCC 10031 assessed as bacterial growth inhibition measured after 18 hrs by two-fold serial microdilution method; assay type: functional; method in brief: as §1
[19] = tested on: Mycobacterium tuberculosis; assay: Antitubercular activity against Mycobacterium tuberculosis Spec.192 assessed as inhibition of microbial growth incubated for 1 week by MABA method; assay type: functional; details: Mycobacterium tuberculosis, 192, 168 h; time 1 weeks; method in brief: as §3
[20] = tested on: HaCaT; assay: Cytotoxicity against human HaCaT cells assessed as reduction in cell viability measured after 72 hrs by MTT assay; assay type: cell-based; method in brief: as §2
[21] = tested on: Pseudomonas aeruginosa; assay: Antibacterial activity against Pseudomonas aeruginosa NCTC 6749 assessed as bacterial growth inhibition measured after 18 hrs by two-fold serial microdilution method; assay type: functional; method in brief: as §1
[22] = tested on: Staphylococcus aureus; assay: Antibacterial activity against Staphylococcus aureus ATCC 6538 assessed as bacterial growth inhibition measured after 18 hrs by two-fold serial microdilution method; assay type: functional; method in brief: as §1

SMILES	MIC [1]	MIC [2]	Activity [3]	MIC [4]	MIC [5]	MIC [6]	MIC [7]	MIC [8]	MIC [9]	MIC [10]	MIC [11]	MIC [12]	Activity [13]	pIC50 [14]	MIC [15]	MIC [18]	MIC [19]	pIC50 [20]	MIC [21]	MIC [22]	other results
COc1ccc(Nc2nnnn2-c2cccc(Br)c2)cc1	> 256 µg/mL	> 256 µg/mL	Non-Toxic	64 µg/mL	> 256 µg/mL	> 256 µg/mL	> 256 µg/mL	16 µg/mL	512 µg/mL	> 256 µg/mL	512 µg/mL	32 µg/mL	Non-Toxic	3.91	> 256 µg/mL	> 256 µg/mL	16 µg/mL	3.97	> 256 µg/mL	> 256 µg/mL	MIC [16]: 512 µg/mL; MIC [17]: > 256 µg/mL
COc1ccc(-n2nnnc2Nc2ccccc2Cl)cc1	64 µg/mL (≈ 212 µM)	> 256 µg/mL	Non-Toxic	128 µg/mL	64 µg/mL (≈ 212 µM)	128 µg/mL (≈ 424 µM)	256 µg/mL (≈ 848 µM)	8 µg/mL	512 µg/mL	32 µg/mL (≈ 106 µM)	256 µg/mL	32 µg/mL	Non-Toxic	3.61	> 256 µg/mL	> 256 µg/mL	8 µg/mL	3.87	> 256 µg/mL	32 µg/mL (≈ 106 µM)	MIC [16]: 512 µg/mL; MIC [17]: 128 µg/mL
COc1ccc(Nc2nnnn2-c2ccc(Br)cc2)cc1	> 256 µg/mL	> 256 µg/mL	Non-Toxic	> 512 µg/mL	> 256 µg/mL	> 256 µg/mL	> 256 µg/mL	16 µg/mL	512 µg/mL	> 256 µg/mL	> 512 µg/mL	256 µg/mL	Non-Toxic	3.90	> 256 µg/mL	> 256 µg/mL	16 µg/mL	3.99	> 256 µg/mL	> 256 µg/mL	MIC [16]: 512 µg/mL; MIC [17]: 256 µg/mL
COc1ccc(-n2nnnc2Nc2ccccc2F)cc1	> 256 µg/mL	> 256 µg/mL	Non-Toxic		> 256 µg/mL	> 256 µg/mL	> 256 µg/mL	16 µg/mL		> 256 µg/mL			Non-Toxic	3.94	> 256 µg/mL	> 256 µg/mL	16 µg/mL	3.95	> 256 µg/mL	> 256 µg/mL	
COc1ccc(Nc2nnnn2-c2ccccc2Br)cc1	> 256 µg/mL	> 256 µg/mL	Non-Toxic	> 512 µg/mL	> 256 µg/mL	> 256 µg/mL	> 256 µg/mL	16 µg/mL	256 µg/mL	> 256 µg/mL	> 512 µg/mL	128 µg/mL	Non-Toxic	3.92	> 256 µg/mL	> 256 µg/mL	16 µg/mL	3.98	> 256 µg/mL	> 256 µg/mL	MIC [16]: > 512 µg/mL; MIC [17]: 256 µg/mL
COc1ccc(Nc2nnnn2-c2ccccc2F)cc1	64 µg/mL (≈ 224 µM)	256 µg/mL (≈ 897 µM)	Non-Toxic	256 µg/mL	256 µg/mL (≈ 897 µM)	64 µg/mL (≈ 224 µM)	64 µg/mL (≈ 224 µM)	16 µg/mL	256 µg/mL	64 µg/mL (≈ 224 µM)	256 µg/mL	32 µg/mL	Non-Toxic	3.67	256 µg/mL (≈ 897 µM)	256 µg/mL (≈ 897 µM)	16 µg/mL	3.91	256 µg/mL (≈ 897 µM)	64 µg/mL (≈ 224 µM)	MIC [16]: 128 µg/mL; MIC [17]: 128 µg/mL
COc1ccc(-n2nnnc2Nc2ccccc2Br)cc1	256 µg/mL (≈ 739 µM)	> 256 µg/mL	Non-Toxic	256 µg/mL	> 256 µg/mL	128 µg/mL (≈ 370 µM)	256 µg/mL (≈ 739 µM)	64 µg/mL	512 µg/mL	256 µg/mL (≈ 739 µM)	256 µg/mL	256 µg/mL	Non-Toxic	3.62	> 256 µg/mL	> 256 µg/mL	64 µg/mL	3.86	> 256 µg/mL	256 µg/mL (≈ 739 µM)	MIC [16]: 512 µg/mL; MIC [17]: 128 µg/mL
